In ChEMBL document CHEMBL4428078, “Discovery of S3-Truncated, C-6 Heteroaryl Substituted Aminothiazine β-Site APP Cleaving Enzyme-1 (BACE1) Inhibitors” (J Med Chem, 2016):

Columns and labels:
[1] = Metabolic stability in rat liver microsomes assessed as compound remaining at 0.5 uM measured after 10 mins; format: ADME, Microsome; conditions: read-out: Stability
Summary of the method: (§1)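 Test compound at 0.5 µM incubated 10 min with mouse, rat or human liver microsomes. Read-out is percent of parent compound remaining.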

Beta-secretase 1 = Beta-secretase 1 (Homo sapiens, UniProt P56817); experiment: Inhibition of BACE1 in human H4 cells expressing swedish mutant APP751 assessed as reduction in amyloid beta level measured after 19 hrs; format: cell-based
[2] = Metabolic stability in mouse liver microsomes assessed as compound remaining at 0.5 uM measured after 10 mins; format: ADME, Microsome; conditions: read-out: Stability; summary of the method: as §1
[3] = Metabolic stability in human liver microsomes assessed as compound remaining at 0.5 uM measured after 10 mins; format: ADME, Microsome; conditions: read-out: Stability; summary of the method: as §1
[4] = Plasma concentration in mouse at 30 mg/kg, po measured after 3 hrs; format: ADME, organism-based
Summary of the method: (§2)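 Young mice given a single oral dose of 30 mg/kg. Total brain and plasma drug levels were measured 3 h post-dose and the brain/plasma ratio derived.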

[5] = Drug uptake in mouse brain at 30 mg/kg, po measured after 3 hrs; format: ADME, organism-based; conditions: read-out: Drug uptake; summary of the method: as §2
[6] = Ratio of drug level in brain to plasma of mouse at 30 mg/kg, po measured at 3 hrs post dose; format: ADME, organism-based; conditions: read-out: BPR; summary of the method: as §2

Beta-secretase 1, sequence (P56817 whole entry): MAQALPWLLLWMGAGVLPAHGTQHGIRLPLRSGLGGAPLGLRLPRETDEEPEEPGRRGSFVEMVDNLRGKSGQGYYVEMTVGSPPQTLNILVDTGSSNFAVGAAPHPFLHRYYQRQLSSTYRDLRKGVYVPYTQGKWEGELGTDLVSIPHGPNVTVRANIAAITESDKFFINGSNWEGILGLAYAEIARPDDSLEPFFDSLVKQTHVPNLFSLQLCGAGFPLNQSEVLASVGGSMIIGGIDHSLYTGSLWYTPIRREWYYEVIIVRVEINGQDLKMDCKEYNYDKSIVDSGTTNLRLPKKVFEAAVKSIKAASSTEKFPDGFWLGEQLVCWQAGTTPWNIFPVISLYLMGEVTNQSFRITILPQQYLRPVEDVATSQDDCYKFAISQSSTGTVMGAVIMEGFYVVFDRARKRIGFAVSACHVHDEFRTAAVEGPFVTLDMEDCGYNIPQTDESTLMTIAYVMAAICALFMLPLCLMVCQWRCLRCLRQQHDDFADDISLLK

| SMILES | remaining at 10 min, 0.5 µM [1] [%] | IC50 (Beta-secretase 1) [µM] | remaining at 10 min, 0.5 µM [2] [%] | remaining at 10 min, 0.5 µM [3] [%] | concentration at 3 h [4] [µM] | concentration at 3 h [5] [µM] | Kp at 3 h [6] |
| --- | --- | --- | --- | --- | --- | --- | --- |
| Cc1noc(C)c1[C@@H]1C[C@@](C)(c2ccccc2)N=C(N)S1 | 81 | 0.48 | 78 | 86 |  |  |  |
| Cc1onc(-c2ccccc2)c1[C@@H]1C[C@@](C)(c2ccc(F)cc2F)N=C(N)S1 | 13 | 0.16 | 12 | 38 |  |  |  |
| Cc1noc(C(F)F)c1[C@@H]1C[C@@](C)(c2ccc(F)cc2F)N=C(N)S1 | 67 | 0.42 | 59 | 35 |  |  |  |
| Cc1noc(-c2ccccc2)c1[C@@H]1C[C@@](C)(c2ccc(F)cc2F)N=C(N)S1 | 20 | 0.23 | 6 | 39 |  |  |  |
| CCc1noc(CC)c1[C@@H]1C[C@@](C)(c2ccc(F)cc2F)N=C(N)S1 | 67 | 0.42 | 59 | 35 |  |  |  |
| Cc1noc(C)c1[C@@H]1C[C@@](C)(c2cc(-c3cncnc3)c(F)cc2F)N=C(N)S1 |  |  |  |  | 7.4 | 0.58 | 0.08 |
| Cc1noc(C)c1[C@@H]1C[C@@](C)(c2sccc2Cl)N=C(N)S1 | 12 | 0.3 | 21 | 11 |  |  |  |
| CCc1noc(C)c1[C@@H]1C[C@@](C)(c2ccc(F)cc2F)N=C(N)S1 | 59 | 0.25 | 41 | 21 |  |  |  |
